Source: ChEMBL document CHEMBL1649538 (2009)
In brackets after ≈: the same amount, converted by molar mass.

Key:
Format in all cases: functional
[1] = test system: Staphylococcus aureus; experiment: Antibacterial activity against Staphylococcus aureus ATCC 35556 after 24 hrs by CLSI method; details: ATCC 35556, 24 h
Method in brief: (§1)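 Conventional MIC determined in duplicate following CLSI dilution guidelines, with cultures incubated at 35°C.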

[2] = test system: Staphylococcus epidermidis; experiment: Antibacterial activity against Staphylococcus epidermidis RP62A assessed as inhibition of biofilm formation after 24 hrs by CLSI method
Method in brief: (§2)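 Modified Calgary pin-lid device. Inoculum of 7 log10 CFU/ml was prepared by direct colony suspension from 24-h TSA growth. Biofilm grew on pins for 24 h at 35°C on a rocking table in TSB with 1% glucose and 2% NaCl. Pins were rinsed three times in PBS and exposed 24 h at 35°C to serial antibiotic dilutions. MBIC is the last well without visible growth. Quadruplicate.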

[3] = test system: Staphylococcus epidermidis; experiment: Antibacterial activity against slime-negative Staphylococcus epidermidis M7 assessed as induction of biofilm eradication after 24 hrs by CLSI method
Method in brief: (§3)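 Pin-lid biofilms were grown 24 h at 35°C in TSB with 1% glucose and 2% NaCl (7 log10 CFU/ml start), rinsed in PBS, and exposed 24 h at 35°C to serial antibiotic dilutions. Pin bacteria were dispersed by sonication and vortexing. Counts were plated in duplicate on TSA (detection limit 2.4 CFU/ml) or read as turbidity at 570 nm. Quadruplicate.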

[4] = test system: Staphylococcus aureus; experiment: Antibacterial activity against methicillin-susceptible Staphylococcus aureus L2 assessed as inhibition of biofilm formation after 24 hrs by CLSI method; method in brief: as §2
[5] = test system: Enterococcus faecalis; experiment: Antibacterial activity against Enterococcus faecalis ATCC 29212 assessed as induction of biofilm eradication after 24 hrs by CLSI method; method in brief: as §3
[6] = test system: Staphylococcus aureus; experiment: Antibacterial activity against methicillin-resistant Staphylococcus aureus L32 assessed as induction of biofilm eradication after 24 hrs by CLSI method; method in brief: as §3
[7] = test system: Enterococcus faecalis; experiment: Antibacterial activity against Enterococcus faecalis ATCC 29212 assessed as inhibition of biofilm formation after 24 hrs by CLSI method; method in brief: as §2
[8] = test system: Staphylococcus epidermidis; experiment: Antibacterial activity against Staphylococcus epidermidis RP62A after 24 hrs by CLSI method
[9] = test system: Staphylococcus aureus; experiment: Antibacterial activity against methicillin-resistant Staphylococcus aureus L83 after 24 hrs by CLSI method; details: L83, 24 h; method in brief: as §1
[10] = test system: Staphylococcus aureus; experiment: Antibacterial activity against Staphylococcus aureus ATCC 35556 assessed as induction of biofilm eradication after 24 hrs by CLSI method; method in brief: as §3
[11] = test system: Staphylococcus aureus; experiment: Antibacterial activity against methicillin-resistant Staphylococcus aureus by broth microdilution method
[12] = test system: Staphylococcus epidermidis; experiment: Antibacterial activity against slime-negative Staphylococcus epidermidis M7 assessed as inhibition of biofilm formation after 24 hrs by CLSI method; method in brief: as §2
[13] = test system: Staphylococcus epidermidis; experiment: Antibacterial activity against slime-negative Staphylococcus epidermidis M7 after 24 hrs by CLSI method; details: M7, 24 h
[14] = test system: Staphylococcus aureus; experiment: Antibacterial activity against methicillin-resistant Staphylococcus aureus L32 after 24 hrs by CLSI method; details: L32, 24 h; method in brief: as §1
[15] = test system: Enterococcus faecalis; experiment: Antibacterial activity against Enterococcus faecalis ATCC 29212 after 24 hrs by CLSI method; details: ATCC 29212, 24 h; method in brief: as §1
[16] = test system: Staphylococcus epidermidis; experiment: Antibacterial activity against Staphylococcus epidermidis RP62A assessed as induction of biofilm eradication after 24 hrs by CLSI method; method in brief: as §3
[17] = test system: Staphylococcus aureus; experiment: Antibacterial activity against Staphylococcus aureus ATCC 35556 assessed as inhibition of biofilm formation after 24 hrs by CLSI method; method in brief: as §2
[18] = test system: Staphylococcus aureus; experiment: Antibacterial activity against methicillin-susceptible Staphylococcus aureus L2 assessed as induction of biofilm eradication after 24 hrs by CLSI method; method in brief: as §3
[19] = test system: Staphylococcus aureus; experiment: Antibacterial activity against methicillin-susceptible Staphylococcus aureus L2 after 24 hrs by CLSI method; details: L2, 24 h; method in brief: as §1
[20] = test system: Staphylococcus aureus; experiment: Antibacterial activity against methicillin-resistant Staphylococcus aureus L83 assessed as induction of biofilm eradication after 24 hrs by CLSI method; method in brief: as §3
[21] = test system: Staphylococcus aureus; experiment: Antibacterial activity against methicillin-resistant Staphylococcus aureus L32 assessed as inhibition of biofilm formation after 24 hrs by CLSI method; method in brief: as §2
[22] = test system: Staphylococcus aureus; experiment: Antibacterial activity against methicillin-resistant Staphylococcus aureus L83 assessed as inhibition of biofilm formation after 24 hrs by CLSI method; method in brief: as §2

SMILES	MBC [1] [µg/mL]	MBIC [2] [µg/mL]	MBEC [3] [µg/mL]	MBIC [4] [µg/mL]	MBEC [5] [µg/mL]	MBEC [6] [µg/mL]	MBIC [7] [µg/mL]	MBC [8] [µg/mL]	MBC [9] [µg/mL]	MBEC [10] [µg/mL]	MBIC [12] [µg/mL]	MBC [14] [µg/mL]	MBC [15] [µg/mL]	MIC [15] [µg/mL]	MBEC [16] [µg/mL]	MBIC [17] [µg/mL]	MBEC [18] [µg/mL]	MBC [19] [µg/mL]	also measured
CCCCCCCCCCNCCN[C@@]1(C)C[C@H](O[C@H]2[C@H](Oc3c4cc5cc3Oc3ccc(cc3Cl)[C@@H](O)[C@@H](NC(=O)[C@@H](CC(C)C)NC)C(=O)N[C@@H](CC(N)=O)C(=O)N[C@H]5C(=O)N[C@H]3C(=O)N[C@H](C(=O)N[C@H](C(=O)O)c5cc(O)c(CNCP(=O)(O)O)c(O)c5-c5cc3ccc5O)[C@H](O)c3ccc(c(Cl)c3)O4)O[C@H](CO)[C@@H](O)[C@@H]2O)O[C@@H](C)[C@H]1O [TELAVANCIN]	0.25 (≈ 0.142 µM)	0.5	0.5	1	1	2	1	0.125 (≈ 0.0712 µM)	0.125 (≈ 0.0712 µM)	0.125	0.5	0.125 (≈ 0.0712 µM)	1 (≈ 0.57 µM)	0.25 (≈ 0.142 µM)	1	0.25	1	0.125 (≈ 0.0712 µM)	MIC [1]: 0.06 µg/mL (≈ 0.0342 µM); MIC [8]: 0.125 µg/mL (≈ 0.0712 µM); MIC [9]: 0.06 µg/mL (≈ 0.0342 µM); MIC [11]: 0.06 µg/mL (≈ 0.0342 µM); MBC [13]: 0.125 µg/mL (≈ 0.0712 µM); MIC [13]: 0.125 µg/mL (≈ 0.0712 µM); MIC [14]: 0.03 µg/mL (≈ 0.0171 µM); MIC [19]: 0.06 µg/mL (≈ 0.0342 µM)
CN[C@H](CC(C)C)C(=O)N[C@H]1C(=O)N[C@@H](CC(N)=O)C(=O)N[C@H]2C(=O)N[C@H]3C(=O)N[C@H](C(=O)N[C@H](C(=O)O)c4cc(O)cc(O)c4-c4cc3ccc4O)[C@H](O)c3ccc(c(Cl)c3)Oc3cc2cc(c3O[C@@H]2O[C@H](CO)[C@@H](O)[C@H](O)[C@H]2O[C@H]2C[C@](C)(N)[C@H](O)[C@H](C)O2)Oc2ccc(cc2Cl)[C@H]1O [VANCOMYCIN]	2 (≈ 1.38 µM)	4	2	16	>256	>256	16	2 (≈ 1.38 µM)	2 (≈ 1.38 µM)	>256	8	2 (≈ 1.38 µM)	16 (≈ 11 µM)	2 (≈ 1.38 µM)	4	16	>256	2 (≈ 1.38 µM)	MBEC [20]: >256 µg/mL; MBIC [21]: 8 µg/mL; MBIC [22]: 4 µg/mL
